Compounds with a hit are over-represented: about 3% of the library has one in this group of screens.
PLCb3 inh = human PLC-beta3 inhibitors, primary screen, biochemical, fluorescence; inhibition, % at 12.2 µM; 1-phosphatidylinositol 4,5-bisphosphate phosphodiesterase beta-3 (Homo sapiens), Q01970; AID 720704, 2013; Purified PLC-beta3, fluorogenic substrate; hit rate 0.18% among 370,000; in the data active means inhibition above about 11%;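 further: 0% = median of compound wells on plate and 100% = full blocker control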
PLC-gamma1 inh = PLC-gamma1 enzyme inhibitors, primary screen, biochemical, fluorescence, purified enzyme | fluorogenic substrate | 1-phosphatidylinositol 4,5-bisphosphate phosphodiesterase gamma-1 (Homo sapiens), P19174 | hit rate 0.84% among 370,000 | inhibition, % at 12.2 µM; in the data active means inhibition above about 9.5%
DDE Tn6 FP inh = inhibitors of Tn6 peptide binding to fibrin DD(E), primary screen, biochemical, fluorescence polarization, human fibrin, Tn6 probe | hit rate 0.21% among 370,000 | inhibition, % at 8.3 µM | Fibrinogen beta chain (Homo sapiens), P02675 | AID 720509, 2013 | Fibrin DD(E) TRITC-Tn6 fluorescence polarization displacement;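 active means inhibition above a per-campaign cutoff: mean of compounds within control limits plus 3 SD, cut at about 15% in these data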;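 further: 0% = median of all compound wells on the plate and 100% = blocking peptide control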
Tn7 DDE FP = inhibitors of Tn7 peptide binding to fibrin DD(E), primary screen, biochemical, fluorescence polarization, human fibrin, Tn7 probe; Fibrinogen beta chain (Homo sapiens), P02675; FP displacement of FITC-Tn7 peptide from fibrin DD(E); 0% = median of compound wells per plate; inhibition, % at 8.3 µM; hit rate 0.13% among 370,000; AID 720508, 2013;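 active means inhibition above the mean of compounds falling within the control limits plus 3 SD of them, cut at about 14% in these data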;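 further: 0% = plate median of compound wells and 100% = 10 µM Aha-Tn7 peptide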
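assay system = human clot-derived fibrin DD(E) complex | quantity = Fibrin-DD(E) at 2 µM final | timing = 10 min preincubation, 3 h with tracer, room temperature | signal = fluorescence polarization | measure = percent inhibition | benchmarks = high control wells with 10 µM unlabelled Aha-Tn7 peptide (full inhibition) | replicates = singlicate testing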
CendR NRP1 mod = modulators of CendR peptide binding to NRP-1, primary screen, biochemical, fluorescence polarization, uHTS. Neuropilin-1 (Homo sapiens), O14786. FAM-RPARPAR peptide binding to NRP-1. inhibition, % at 25 µM. hit rate 0.85% among 360,000. AID 602438, 2012;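 active means inhibition or corrected inhibition above about 18%, plus a signal ratio from 0.5 to 1.5, limit read from the data, passing the limit was not always enough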
proKLK7 act = proKLK7 zymogen activators, primary screen, biochemical, fluorescence intensity; Kallikrein-7 (Homo sapiens), P49862; purified proKLK7, EDANS-DABCYL substrate fluorescence; 100% is mature enzyme control, 0% vehicle; activation, % at 7 µM; hit rate 0.9% among 370,000; AID 652039, 2013;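 active means activation above the mean of all tested compounds plus 3 SD, computed per campaign excluding outliers beyond control limits, cut at about 13% in these data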
Target sequence (P49862 whole entry, looked up): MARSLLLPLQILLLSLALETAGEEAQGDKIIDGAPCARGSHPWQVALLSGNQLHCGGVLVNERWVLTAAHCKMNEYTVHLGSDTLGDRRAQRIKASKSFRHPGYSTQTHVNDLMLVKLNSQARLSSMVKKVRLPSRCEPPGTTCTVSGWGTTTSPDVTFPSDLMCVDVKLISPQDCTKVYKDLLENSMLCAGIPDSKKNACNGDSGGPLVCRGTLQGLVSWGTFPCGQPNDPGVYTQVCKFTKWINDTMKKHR
proKLK7 act conf = proKLK7 zymogen activators, confirmation, biochemical, fluorescence intensity, triplicate; activation, % at 7 µM; purified proKLK7, EDANS-DABCYL substrate fluorescence; scaled: vehicle 0, mature enzyme 100; hit rate 68% among 3,200; shares compounds with proKLK7 act;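 active means activation, as change over the incubation, above the mean of all tested compounds plus 3 SD, cut at about 13% in these data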
EDANS interfere = EDANS-DABCYL substrate optical interference, artefact control for kallikrein-7 zymogen activator project, biochemical, fluorescence intensity, high throughput; shares compounds with proKLK7 act; no enzyme, 4 h; solvent 0%, active enzyme control 100%; activation, % at 7 µM; hit rate 80% among 3,200;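 active means activation above the all-compound mean plus 3 SD, ignoring values outside control-based bounds, cut at about 4.8% in these data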;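 further: value is the 4 h activation minus the activation read at time zero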
EDANS interf = counter-screen for kallikrein-7 activators: EDANS-DABCYL interference, dose response. shares compounds with proKLK7 act. EDANS-DABCYL peptide fluorescence interference, no enzyme. EC50, µM. hit rate 20% among 250;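 active means compounds that raise the fluorescence signal in this interference counterscreen, with EC50 at or below 10 µM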;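 further: intact quenched peptide substrate alone read at 355 nm excitation and 520 nm emission; signal is fluorescence gain from T0 to T4 after four hours at room temperature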
An asterisk follows results filed as active; i = inactive; nt = no result given.

SMILES	PLCb3 inh	PLC-gamma1 inh	DDE Tn6 FP inh	Tn7 DDE FP	CendR NRP1 mod	proKLK7 act	proKLK7 act conf	EDANS interfere	others
CCNC(=S)Nc1ccc2c(c1)c(=O)n(C)n2Cc1cccc(C(F)(F)F)c1	i	i	8.7	12.3	-3.3	19.6*	-7.2	-5.6
O=C(O)c1cccc(S(=O)(=O)NCC(=O)N2CCN(c3ccccn3)CC2)c1	2.9	0.9	-2.5	3.2	nt	0.4	nt	nt
CC(=O)Nc1ccc2cc3ccc(NC(C)=O)cc3nc2c1	i	i	3.5	2.6	17.8	17.3*	34.2*	44.2*
COc1ccc(Cl)cc1C(=O)NNC(=O)CSc1nncn1C	3.3	0.1	-1.6	-0.7	0.7	0.2	nt	nt
COc1ccc(N=c2oc3cc(O)ccc3cc2C(=O)NCC2CCCO2)cc1 (configuration not stated)	-468.4	-370.5	-0.3	-6.0	-6.8	16.4*	8.1	10.8*
CC(C)C1NC(C(=O)O)Cc2c1[nH]c1ccccc21 (configuration not stated)	-383.9	-372.6	-0.8	-0.4	6.0	30.1*	55.5*	48.6*
CCN(CC)Cc1c(O)ccc2c(=O)c(-c3ccc(Cl)cc3)coc12	i	i	7.6	3.7	1.9	29.0*	33.5*	30.9*
COc1cc(-n2c(C)nc3cc(C(=O)N4CC(C)CC(C)C4)ccc32)cc(OC)c1OC (configuration not stated)	1.1	-0.2	-5.8	4.6	nt	-0.1	nt	nt
COC(=O)[C@]12C[C@H](CC(=O)N3CCSCC3)C(=O)N(Cc3ccco3)C1=C[C@H](COCc1ccccc1)O[C@@H]2C	2.9	6.2	-0.1	-4.4	nt	0.2	nt	nt
CC1CN(C(=O)COC(=O)c2cc3ccccc3cc2O)CC(C)O1 (configuration not stated)	-88.6	-60.8	5.2	2.5	2.7	14.5*	17.2*	16.9*
COc1ccc(OC(=O)c2cccc([N+](=O)[O-])c2)c(C(=O)/C=C/c2cccs2)c1	-50.3	-27.2	3.1	-9.5	-11.2	24.9*	20.3*	14.9*	EDANS interf=i
C/C(=N/NC(=O)c1cccnc1)c1cccc(O)c1	-2.2	-1.2	-3.0	-1.6	nt	-0.1	nt	nt
CCC[C@H]1[C@@H](NCC2CCCCC2)CC[C@@]23CCCN2C(=O)CCC[C@@H]13	2.2	4.9	-1.3	-10.1	nt	nt	nt	nt
Cc1cccc(-c2cccc3c4c([nH]c23)[C@@H]2C[C@H](N(C)C(=O)Nc3ccccc3)[C@H]([C@H](C)O)C(=O)N2CC4)c1	-61.5	-46.4	0.8	-8.8	nt	-0.5	nt	nt
CC1CCCCC1C(=O)N1CCC(Oc2cccnc2)CC1 (configuration not stated)	1.6	1.1	-1.9	5.9	nt	-0.6	nt	nt
CC(C)Cn1c(-c2ccc(C#N)cc2)nc2c1c(=O)[nH]c(=O)n2CC(C)C	-308.6	-261.7	-4.2	-1.6	7.1	18.1*	-8.9	-10.8
CCC[C@H]1[C@@H](NC(=O)c2cccc(C(F)(F)F)c2)CC[C@@]23CCCN2C(=O)CCC[C@@H]13	-1.9	-2.2	1.9	6.1	nt	nt	nt	nt
COc1ccc(-c2cc(C(F)F)n3ncc(C(=O)N4CCSCC4)c3n2)cc1	-167.0	-119.9	6.3	-2.3	7.7	-101.2	nt	nt

Screens: PubChem BioAssay, several laboratories
